Compound activity as filed in PubChem.
ZTA DNA inh: counter-screen for EBNA-1 inhibitors: inhibitors of Epstein-Barr virus ZTA. ZTA-DNA binding, fluorescence polarization. inhibition, % at 11 µM. 0.15% of 320,000 active. P03206; in the data active = inhibition above about 33%
Target sequence (P03206 whole entry, looked up): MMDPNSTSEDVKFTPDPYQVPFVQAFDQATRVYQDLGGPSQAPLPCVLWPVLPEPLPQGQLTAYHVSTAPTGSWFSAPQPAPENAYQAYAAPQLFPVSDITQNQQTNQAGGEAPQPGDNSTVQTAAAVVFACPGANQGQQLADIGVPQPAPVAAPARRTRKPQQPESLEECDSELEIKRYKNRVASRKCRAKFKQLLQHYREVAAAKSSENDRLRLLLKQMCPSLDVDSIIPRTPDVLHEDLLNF
HCV NS3 hel inh: inhibitors of Hepatitis C virus NS3 helicase; NS3 helicase DNA unwinding, Cy5 molecular beacon fluorescence; inhibition, % at 10.9 µM; 0.56% of 290,000 active;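 active = inhibition above the mean of all tested compounds plus 3 SD, set per campaign, cut at about 35% in these data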;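 note: 0% = DMSO wells and 100% = thioflavine S control wells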
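Material: hepatitis C virus NS3 helicase domain fragment enzyme; measured by: Cy5 fluorescence, 0 and 60 min reads; control set: DMSO and thioflavine S; incubation: 60 min unwinding reaction at 25 °C after ATP addition; read-out basis: % inhibition from 60/0 min fluorescence ratio, DMSO 0%, thioflavine S 100%; repeats: singlicate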
GPR7 antag: blocks human GPR7 receptor signaling; inhibition, % at 4.4 µM; P48145; GPR7-expressing cells, fluorescence antagonist assay; 1.1% of 290,000 active; in the data active = inhibition above about 16%, passing the limit was not always enough;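 note: cells stimulated with the agonist NPW; 0% = agonist with vehicle and 100% = vehicle without agonist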
Target sequence (P48145 whole entry, looked up): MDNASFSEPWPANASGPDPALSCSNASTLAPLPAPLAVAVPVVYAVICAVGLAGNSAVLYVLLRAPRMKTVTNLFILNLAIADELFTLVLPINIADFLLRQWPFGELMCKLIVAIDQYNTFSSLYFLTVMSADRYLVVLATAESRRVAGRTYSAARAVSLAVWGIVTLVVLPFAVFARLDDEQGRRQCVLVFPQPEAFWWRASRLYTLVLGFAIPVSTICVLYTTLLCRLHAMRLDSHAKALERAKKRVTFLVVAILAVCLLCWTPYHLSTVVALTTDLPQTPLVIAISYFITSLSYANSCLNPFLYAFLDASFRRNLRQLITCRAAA
DNA FID counter-1: counter-screen for HCV NS3 helicase inhibitors: DNA intercalator displacement; DNA fluorescent intercalator displacement, fluorescence; 0.17% of 290,000 active; AID 1845; inhibition, % at 7.9 µM; in the data active = inhibition above about 37%;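 note: 0% = vehicle and 100% = reference compound; higher means more ethidium bromide displaced from hairpin DNA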
EBNA-1 inhibitor: blocks EBNA-1 binding to DNA; EBNA-1 DNA binding, fluorescence polarization; inhibition, % at 14.8 µM; 0.34% of 300,000 active; in the data active = inhibition above about 28%
NS3 hel confirm: confirmation of Hepatitis C virus NS3 helicase inhibitors | NS3 helicase DNA unwinding, Cy5 molecular beacon fluorescence | inhibition, % at 10.9 µM | 31% of 1,600 active | shares compounds with HCV NS3 hel inh;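 active = inhibition above the mean of all tested compounds plus 3 SD, cutoff set per campaign, cut at about 36% in these data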
DNA FID counter-2: intercalator displacement, NS3 helicase counter-screen | DNA fluorescent intercalator displacement, fluorescence | 4% of 1,600 active | inhibition, % at 7.9 µM | AID 1945 | shares compounds with HCV NS3 hel inh; in the data active = inhibition above about 37%;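 note: 0% = vehicle and 100% = reference compound; higher means more displacement of ethidium bromide from the DNA hairpin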
FID counter DR: counter-screen for HCV NS3 helicase inhibitors: DNA intercalator displacement dose response; fluorescent intercalator displacement from DNA, fluorescence; shares compounds with HCV NS3 hel inh; IC50, µM; AID 2172; 120 tested, under 10 active
GPR7 antag conf: human GPR7 antagonism, confirmation assay; AID 1952; 52% of 2,400 active; GPR7-expressing cells, calcium fluorescence antagonist mode; inhibition, % at 4.4 µM; shares compounds with GPR7 antag; in the data active = inhibition above about 24%;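 note: stimulated with the GPR7 agonist NPW; 0% = agonist plus vehicle and 100% = vehicle alone without agonist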
MCHR1 antag: MCHR1 (human) antagonism in GPR7 counter-screen | 62% of 2,400 active | MCHR1-expressing cells, fluorescence antagonist assay | shares compounds with GPR7 antag | inhibition, % at 4.4 µM; in the data active = inhibition above about 22%;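 note: 0% = vehicle with agonist and 100% = vehicle without agonist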
ZTA inh confirm: confirmation of Epstein-Barr virus ZTA DNA binding inhibitors. shares compounds with ZTA DNA inh. Zta-ZRE DNA binding, fluorescence polarization. inhibition, % at 11.1 µM. 30% of 320 active. AID 2361;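 active = mean inhibition across triplicate runs above the hit threshold derived for the original primary screen, cut at about 33% in these data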;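 note: 0% = Zta with DMSO and 100% = wells lacking Zta protein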
EBNA1 counter: blocks EBNA-1 DNA binding in ZTA counter-screen | shares compounds with ZTA DNA inh | fluorescence polarization | inhibition, % at 14.8 µM | 320 tested, under 10 active | AID 2362
Numbers without * were called inactive; i = inactive; / = no result shown; ! = not confirmed by another sample. Sampled rows, rich in hits. Any-hit rate of the full collection: about 2%. Unless noted, the rule behind the calls is not given here.

SMILES	ZTA DNA inh	HCV NS3 hel inh	GPR7 antag	DNA FID counter-1	EBNA-1 inhibitor	NS3 hel confirm	DNA FID counter-2	others
CN1[C@H]2CC[C@@H]1C(C(=O)N1CCOCC1)=C(O)C2	10	/	/	/	/	/	/
COC(=O)C1=C(c2ccc(OC)c(OC)c2)C[C@@H]2CC[C@H]1N2C(=O)NCC1CC1	5	/	/	/	/	/	/
CCN1C(=O)C(=C/C=C/c2ccco2)C(=O)N(CC)C1=S	5	39*	-11	-19	7	75*	6
C[CH2][Hg][S]c1ccccc1C(=O)O	-28	/	/	/	-13	/	/
COc1cc2c(cc1O)C[C@H]1NCCc3cc4c(c-2c31)OCO4	-2	17	-10	38*	-1	/	/
CC(NCc1ccc(Cl)c(Cl)c1)C(O)c1ccccc1 (configuration not stated)	-3	-4	-1	11	4	/	/
O=C(O)c1cccc2c1NC(C(=O)O)C1CC(Sc3ccccc3[N+](=O)[O-])C(Cl)C21 (configuration not stated)	110*	35	-6	-1	35*	/	/
Cc1nc2cc(F)ccc2n1C1CCN(Cc2nnnn2CCc2ccccc2)CC1	9	4	-6	-15	-3	/	/
CCOc1ccccc1-n1c(O)c(C=Nc2ccc(N(CC)CC)cc2)c(=O)[nH]c1=O	37*	54*	6	-16	0	-7	-12	ZTA inh confirm=5;EBNA1 counter=0
Cc1cc(/C=C2/C(=O)NC(=O)N(Cc3ccco3)C2=O)c(C)n1-c1ccccc1	2	50*	-2	-23	0	7	-29
C=CCN1C(=O)NC(=O)/C(=C\c2ccc(-c3ccccc3[N+](=O)[O-])o2)C1=O	2	8	2	-8	4	/	/
COC(=O)C1=C(c2ccc(F)cc2F)C[C@@H]2CC[C@H]1N2C(=O)N1CCC(O)CC1	-10	/	/	/	/	/	/
CCn1c(O)c(C=Nc2ccc(N3CCOCC3)cc2)c(=O)n(CC)c1=S	-3	40*	8	1	7	-7	-22
CN(C)[C@@H]1C(=O)C(C(N)=O)=C(O)[C@@]2(O)C(=O)C3=C(O)c4c(O)cccc4[C@@](C)(O)C3C[C@@H]12 (some centres not stated)	-3	/	/	/	4	/	/
CC/C(=N\NC(=O)c1ccccc1Cl)c1c(O)n(C2CCCCC2)c(=O)[nH]c1=O	-18	8	35*	-49	4	/	/	GPR7 antag conf=0;MCHR1 antag=6
C[N+](C)(N)CCOC(=O)C(O)(c1ccccc1)C1CCCCC1 (configuration not stated)	6	/	/	/	12	/	/
O=c1nc(/C=C/c2ccc(Cl)cc2Cl)cc(C(F)(F)F)[nH]1	/	46*	-2	-27	/	70*	-16
CC(=O)c1cn(CC(=O)NCCc2c[nH]c3ccccc23)c2ccccc12	10	1	25*	-8	-4	/	/	GPR7 antag conf=3;MCHR1 antag=51*
COC(=O)C1=C(c2cccc(C#N)c2)C[C@@H]2CC[C@H]1N2C(=O)NC1Cc2ccccc2C1	-12	/	/	/	/	/	/
CN(C)c1ccc(/C=C2/C(=O)NC(=O)N(Cc3ccco3)C2=O)cc1	11	25	-8	-18	0	/	/
CCCCCCC[n+]1ccc(-c2cc[n+](CCCCCCC)cc2)cc1	6	-43	0	55*	-5	/	/
Cc1cc(O)c2c(c1)C(=O)C13C(=C2O)C(=O)[C@H]2[C@@H](O)[C@@H]1[C@H]1[C@H](O)[C@@H]3C(=O)C3=C(O)c4c(O)cc(C)cc4C(=O)C312 (some centres not stated)	-20	/	/	/	-13	/	/
CN(C)c1ccc(/C=C/C=C/c2sc3ccccc3[n+]2C)cc1	45*	30	-8	8	32*	/	/
Cc1nc2cc(C(F)(F)F)ccc2n1C1CCN(Cc2nnnn2CCc2ccccc2)CC1	-1	-14	20*	-25	6	/	/
C/C(=N\NP(=S)(c1ccccc1)c1ccccc1)c1ccc(O)cc1O	-8	-3	-12	0	0	/	/
SMILES	ZTA DNA inh	HCV NS3 hel inh	GPR7 antag	DNA FID counter-1	EBNA-1 inhibitor	NS3 hel confirm	DNA FID counter-2	others
COC(=O)C1=C(c2ccc(F)cc2OCc2ccccc2)C[C@@H]2CC[C@H]1N2C(=O)N1CCCC1	5	/	/	/	/	/	/
CC[n+]1c(/C=C/C=C/c2ccc(N(C)C)cc2)sc2ccccc21	164*	48*	4	3	105*	107*	36
COC(=O)C1=C(c2ccc(F)cc2OCc2ccccc2)C[C@@H]2CC[C@H]1N2C(=O)NCc1cccc(C(F)(F)F)c1	0	/	/	/	/	/	/
COC(=O)C1=C(c2cccc(NC(C)=O)c2)C[C@@H]2CC[C@H]1N2C	-8	/	/	/	/	/	/
COc1ccc(N2C(=O)NC(=O)/C(=C/c3ccc([N+](=O)[O-])s3)C2=O)cc1	25	39*	1	-8	6	50*	0	FID counter DR=i
COC(=O)C1=C(c2ccc(OCc3ccccc3)cc2)C[C@@H]2CC[C@H]1N2C(=O)NC1CCN(Cc2ccccc2)CC1	13	/	/	/	/	/	/
CN(C)C1(CNC(=O)c2ccc(NS(=O)(=O)c3ccc(Cl)c(Cl)c3)cc2)CCCCC1	-5	/	/	/	/	/	/
Cc1[nH]c2ccc(OC(F)(F)F)cc2c1CCNCc1cccc([N+](=O)[O-])c1	6	-55	43*	20	2	/	/	GPR7 antag conf=35*;MCHR1 antag=75*
CCOc1cccc(CNCCc2c(C)[nH]c3ccc(OC(F)(F)F)cc23)c1O	-14	-76	53*	37	-10	/	/	GPR7 antag conf=84*;MCHR1 antag=95*
Cc1[nH]c2ccc(OC(F)(F)F)cc2c1CCNCc1ccc(Cl)cc1	/	-71	36	20	/	/	/
CC(C)n1c(=O)c(C=Nc2ccc(Cl)cc2)c(O)n(Cc2ccco2)c1=O	-11	47*	-1	-31	-1	/	/
CN(C)C1(CNC(=O)Nc2ccc(Cl)c(Cl)c2)CCCCC1	12	-27	30*	17	1	/	/	GPR7 antag conf=43*;MCHR1 antag=47*
COc1ccc(N2CCN(Cc3nc4ccccc4[nH]3)CC2)cc1	-14	38*	-3	-14	-9	-11	-2
CCN(CC)c1ccc(/C=C/[N+](=O)[O-])cc1	8	-6	22*	6	2	/	/	GPR7 antag conf=55*;MCHR1 antag=84*
